Results published in PubChem BioAssay AID463078 (The Scripps Research Institute Molecular Screening Center, 2010).
Activity calls are given as the source filed them.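 How the source made its calls: active means fold change below the hit cutoff of 0.7; inactive means the rest.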

Molecular target: Nuclear receptor ROR-alpha (Homo sapiens) (UniProt P35398)
Experiment: inhibitors of RORa reporter activity, late-stage follow-up, RORA inverse agonist project, cell-based, luminescence, assay provider (AID 463078)
Settings: HEK293T GAL4-RORa LBD luciferase reporter, 20 h; at 10 µM; stronger effect = lower value
Outline: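 System: HEK293T cells with GAL4-RORα LBD and UAS-luciferase. Incubation: 20 h compound exposure. Control set: DMSO vehicle wells. Signal: luminescence. Repeats: six replicates per compound. Evaluation: fold change in luminescence, treated versus DMSO-treated cells, replicate-averaged. Compound: single nominal 10 µM dose per test compound.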

Nuclear receptor ROR-alpha (Homo sapiens), sequence (P35398 whole entry, looked up): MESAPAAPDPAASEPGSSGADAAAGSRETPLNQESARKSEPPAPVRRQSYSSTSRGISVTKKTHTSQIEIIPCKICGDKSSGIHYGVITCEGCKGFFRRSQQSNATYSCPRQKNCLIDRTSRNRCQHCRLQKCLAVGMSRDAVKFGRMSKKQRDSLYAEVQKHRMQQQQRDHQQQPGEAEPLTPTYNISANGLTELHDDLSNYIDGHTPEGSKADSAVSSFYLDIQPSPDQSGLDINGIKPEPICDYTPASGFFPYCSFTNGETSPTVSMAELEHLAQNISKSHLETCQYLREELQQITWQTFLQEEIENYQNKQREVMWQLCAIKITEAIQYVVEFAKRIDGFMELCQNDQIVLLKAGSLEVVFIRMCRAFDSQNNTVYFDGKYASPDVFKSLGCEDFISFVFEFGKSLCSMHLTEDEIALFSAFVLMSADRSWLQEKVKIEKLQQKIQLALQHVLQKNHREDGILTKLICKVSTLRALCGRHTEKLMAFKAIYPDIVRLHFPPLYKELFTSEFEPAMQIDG

fold change | SMILES
1.23 (inactive) | O=C(Nc1ccc(C(O)(C(F)(F)F)C(F)(F)F)cc1)c1ccc(Cl)cc1
1.1 (inactive) | O=C(Nc1ccc(C(O)(C(F)(F)F)C(F)(F)F)cc1)c1ccc(F)cc1Cl
1.71 (inactive) | O=C(Nc1ccc(C(O)(C(F)(F)F)C(F)(F)F)cc1)c1ccc(F)cc1F
0.63 | O=S(=O)(Nc1ccc(C(O)(C(F)(F)F)C(F)(F)F)cc1)c1cccs1
0.944 (inactive) | O=C(Nc1ccc(C(O)(C(F)(F)F)C(F)(F)F)cc1)c1c(F)cccc1F
0.806 (inactive) | O=C(Nc1ccc(C(O)(C(F)(F)F)C(F)(F)F)cc1)c1ccccc1C(F)(F)F
